Assay results taken from paper PMC9453980 (ACS Omega, 2022).
One block for each compound: values may come before it.

Key:
[1] = system: HeLa cells; test: RPA foci formation; format: cell-based, human
Method in brief: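 HeLa cells were seeded for 24 h, then treated with test agents for 24 h. They were fixed in 4% paraformaldehyde for 20 min, permeabilized with 0.3% Triton X-100 and blocked in 5% BSA. Cells were stained overnight at 4 °C for RPA2 and γH2AX, then with fluorescent secondaries and DAPI. Automated microscopy scored the percentage of RPA-foci-positive cells.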

[2] = system: BaPif1; test: F-EMSA assay of BaPif1-dT12 interaction; format: binding, Bacteroides sp. 2-1-16
[3] = biological target: BaPif1; test: ATPase activity assay; format: biochemical, Bacteroides sp. 2-1-16; details: read-out: IC50, inhibition of ATPase activity of BaPif1
Method in brief: (§1)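 ATP depletion (luciferase) assay. BaPif1 (GST fusion expressed in E. coli BL21(DE3), tag cleaved) or hPif1 helicase domain (aa200-641, N-terminal His6, E. coli BL21(DE3)), at 0.1 mg/mL. Protein was preincubated with a compound dilution series for 30 min at 25 °C in 20 mM Tris-HCl pH 7.5, 150 mM NaCl, 5 mM MgCl2, 5% DMSO final. 100 nM ssDNA and 100 nM ATP were added, 10 min at 25 °C, then stopped with NaOH. Remaining ATP was read as firefly luciferase luminescence.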

[4] = system: BaPif1; test: Helicase; format: biochemical, Bacteroides sp. 2-1-16; details: gel-based titration
[5] = biological target: T1, hPif1-HD (Homo sapiens, UniProt Q9H611); test: FP assay of DNA-binding activity
T1 sequence (Q9H611 200-641): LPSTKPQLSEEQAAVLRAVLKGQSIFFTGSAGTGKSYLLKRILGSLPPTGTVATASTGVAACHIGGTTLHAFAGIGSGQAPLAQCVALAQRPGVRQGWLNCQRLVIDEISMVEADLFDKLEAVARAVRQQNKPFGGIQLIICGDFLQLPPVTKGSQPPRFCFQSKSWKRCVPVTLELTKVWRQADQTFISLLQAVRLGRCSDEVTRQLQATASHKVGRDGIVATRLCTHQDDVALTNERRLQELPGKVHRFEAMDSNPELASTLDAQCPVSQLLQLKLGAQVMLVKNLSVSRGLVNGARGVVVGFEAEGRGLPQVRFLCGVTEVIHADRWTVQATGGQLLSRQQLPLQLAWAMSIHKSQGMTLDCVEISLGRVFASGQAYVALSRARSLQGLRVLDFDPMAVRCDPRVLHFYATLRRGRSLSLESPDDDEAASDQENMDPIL
Method in brief: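 Fluorescence polarization read at ex 480/em 520 nm. The hPif1 helicase domain (aa200-641, His6-tagged) was at 10 μM with 0.5 μM FAM-labelled DNA and a titration of test compound. Buffer was 25 mM Tris-HCl pH 7.5, 5 mM MgCl2, with no DTT. IC50 was obtained by fitting the binding curves.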

[6] = biological target: T1, hPif1-HD; test: ATPase activity assay; format: biochemical
Method in brief: as §1

[7] = biological target: T1, hPif1-HD; test: Helicase; format: biochemical; details: 20 μM hPif1-HD, 20 bp dsDNA with 5′ dT55 tail
[8] = system: BaPif1; test: Filtration-dilution reversibility experiment; format: biochemical, Bacteroides sp. 2-1-16; details: 50 μM compound, three filtration and dilution cycles, 1000-fold dilution
Method in brief: (§2)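 Reversibility test. Wild-type or C380A BaPif1 at 0.1 mg/mL in ATPase buffer was incubated 30 min with 5% DMSO or 50 μM compound in 5% DMSO. It was concentrated on a 10 kDa cut-off centrifugal filter and the retentate diluted 10-fold with buffer. This was done three times (1000-fold total). Residual ATPase activity was then measured by the luciferase ATP assay and expressed as percent inhibition.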

[9] = system: BaPif1 C380A mutant; test: FP assay of DNA-binding activity, C380A mutant; design: species or system Bacteroides sp. 2-1-16
Method in brief: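 FP competition with FAM-labelled DNA in 25 mM Tris-HCl pH 7.5, 5 mM MgCl2 (ex 480/em 520 nm). The C380A point mutant was made by PCR mutagenesis and purified as for wild type, and was compared with wild-type BaPif1. Each protein was held with 50 μM test compound across a range of DTT concentrations to give dose-response curves.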

[10] = system: BaPif1 C234A mutant; test: FP assay of DNA-binding activity, C234A mutant; design: species or system Bacteroides sp. 2-1-16
[11] = system: BaPif1 C380A mutant; test: Filtration-dilution reversibility experiment, C380A mutant; format: biochemical, Bacteroides sp. 2-1-16; details: filtration experiments
Method in brief: as §2

[12] = system: HeLa cells; test: Western blot of Pif1, RPA2 and γH2AX; format: cell-based, human; details: 10 μM TD combined with 2.5 mM HU
Method in brief: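 HeLa lysates were made in RIPA buffer with protease inhibitor at 4 °C and quantified by BCA. 10−30 μg per lane was run on SDS-PAGE and blotted to PVDF. Membranes were blocked 1 h in 5% milk and probed overnight at 4 °C for Pif1, RPA2, γH2AX and GAPDH (loading control). HRP anti-mouse secondary (1:5000, 1 h) and ECL detection followed.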

[13] = system: GSK-3β; details: cited from earlier work
[14] = system: "Cys-conserved" kinases; details: 10 μM TD, panel of 68 kinases; cited from earlier work
[15] = system: BaPif1 (Bacteroides sp. 2-1-16); test: fluorescence polarization

Compound: NC(=O)NO [HU, hydroxyurea]
Induction of RPA foci formation ([1]; 2.5 mM HU): efficiently induce RPA foci formation

IC50 [3]: 2.3 ± 0.13 µM
Concentration at which unwinding (helicase) activity of BaPif1 was inhibited [4]: 4 µM
IC50 [5]: 5.79 ± 0.6 µM
IC50 [6]: 2.5 ± 0.1 µM
Concentration at which helicase activity of hPif1-HD was inhibited [7]: 7.8 µM
Reversibility of inhibition of BaPif1 ATPase activity after filtration-dilution [8]: irreversible
Sensitivity of C380A mutant to the compound compared with wild-type [9]: less sensitive
Sensitivity of C234A mutant to the compound compared with wild-type [10]: little change
Reversibility of inhibition of C380A ATPase activity after filtration [11]: reversible
Compound: O=c1sn(-c2cccc3ccccc23)c(=O)n1Cc1ccccc1 [TD, Tideglusib]
Blocking of ssDNA binding to BaPif1 (F-EMSA), in words [2]: could block the binding of single-stranded DNA (ssDNA) to the BaPif1 protein
Reduction of RPA foci formation ([1]; 10 μM TD combined with 2.5 mM HU, 24 h): 20%
Protein level of Pif1 and RPA [12]: did not alter
Protein level of γH2AX [12]: slightly decreased
Reversibility of GSK-3β inhibition [13]: irreversibly
Number of "Cys-conserved" kinases significantly inhibited [14]: 10 of the 26

Compound: TTTTTTTTTTTTTTTTTT [FAM-dT18]
Kd [15]: 7 µM
